Hits are enriched below; roughly 2.2% of the tested compounds scored in any of these assays.
GLD-1 RNA inh: GLD-1-TGE RNA interaction inhibition (C. elegans); Q17339; inhibition, % at 5.96 µM; purified GLD-1 + fluorescein TGE RNA, fluorescence polarization; hit rate 0.44% among 320,000;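 active means percent inhibition above a per-plate cutoff, the plate mean of test compounds plus 3 SD, cut at about 30% in these data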;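 further: 0% = DMSO wells with GLD-1 and probe and 100% = wells lacking GLD-1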
Target sequence (Q17339 whole entry, looked up): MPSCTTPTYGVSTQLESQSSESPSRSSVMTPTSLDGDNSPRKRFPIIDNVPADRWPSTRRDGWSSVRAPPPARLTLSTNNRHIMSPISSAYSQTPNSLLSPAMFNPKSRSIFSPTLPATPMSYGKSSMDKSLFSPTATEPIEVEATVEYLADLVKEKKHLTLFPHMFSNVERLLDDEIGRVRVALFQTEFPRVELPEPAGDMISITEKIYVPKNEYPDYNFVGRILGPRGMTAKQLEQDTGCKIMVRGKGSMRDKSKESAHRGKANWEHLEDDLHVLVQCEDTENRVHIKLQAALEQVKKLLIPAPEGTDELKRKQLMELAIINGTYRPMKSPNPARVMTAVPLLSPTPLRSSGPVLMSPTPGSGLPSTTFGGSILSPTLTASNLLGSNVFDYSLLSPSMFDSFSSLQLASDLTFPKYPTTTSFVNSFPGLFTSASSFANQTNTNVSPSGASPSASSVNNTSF
VIM-2 inhibitor: blocks Pseudomonas aeruginosa VIM-2 metallo-beta-lactamase; AID 1527; hit rate 0.89% among 290,000; purified VIM-2, nitrocefin hydrolysis, epi-absorbance fluorescence; inhibition, % at 5.6 µM;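 active means inhibition above the mean of all tested compounds plus 3 SD, cutoff set per screening run, cut at about 7.5% in these data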;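 further: red hydrolysis product quenches plate fluorescence so inhibitors raise well fluorescence; 0% = enzyme with DMSO and 100% = DMSO without enzyme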
Bcl-xL primary: inhibitors of human Bcl-xL; GST-Bcl-xL / FITC-Bim BH3 peptide fluorescence polarization; Q07817; AID 2129; inhibition, % at 10.9 µM; hit rate 0.7% among 320,000;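 active means inhibition above the mean of all tested compounds plus 3 SD, cutoff set per campaign, cut at about 30% in these data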;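 further: 0% = DMSO wells and 100% = unlabeled Bim-BH3 peptide competitor; inhibitors lower millipolarization by displacing the labeled peptide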
MEX-5 binding: C. elegans MEX-5 TCR-2 RNA binding activity; Q9XUB2; MEX-5/FITC-TCR2 RNA binding, fluorescence polarization; stronger effect = lower value; activity score (negative = inhibition of binding), % at 10 µM; hit rate 0.38% among 300,000;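 active means inhibition past about -25% in most replicates, and total fluorescence under double the plate's negative control median, limit read from the data; inconclusive means replicates evenly split on the limit, or fluorescence at least double controls; inactive means too little inhibition in most replicates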;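 further: 0% = DMSO and -100% = 5 µM competing unlabeled TCR2 RNA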
EBV gp42 inh: blocks Epstein-Barr virus glycoprotein 42 binding; Q1HVG2; Fluorescence polarization binding assay, mP read-out; inhibition, % (tested at 21.74 µM); hit rate 0.42% among 220,000; in the data active means inhibition above about 50%
IMP-1 inh: inhibitors of Pseudomonas aeruginosa IMP-1 metallo-beta-lactamase | inhibition, % at 5.6 µM | purified IMP-1, nitrocefin hydrolysis, epi-absorbance fluorescence | hit rate 0.45% among 290,000;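 active means inhibition above the mean plus 3 SD of all compounds in the same screening run, cut at about 4.5% in these data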;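 further: 0% = IMP-1 with DMSO and 100% = DMSO wells lacking enzyme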
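System: Purified IMP-1 | Read-out basis: Percent enzyme inhibition | Controls: IMP-1 with DMSO as 0%, enzyme-free DMSO as 100% | Replicates: One well per compound | Doses: 5.6 µM nominal single concentration | Detection: Epi-absorbance fluorescence, 480 nm excitation, 530 nm emission | Incubation: 25 °C, 15 min preincubation, 25 min reaction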
* = called active by the depositor; ? = inconclusive; nt = no result given; + = active, no number.

SMILES	GLD-1 RNA inh	VIM-2 inhibitor	Bcl-xL primary	MEX-5 binding	EBV gp42 inh	IMP-1 inh
O=C1N=C(N2CCCCC2)S/C1=C\c1ccc(Br)cc1	6	3	-2	-1	nt	4.7*
O=C(NNC(=O)c1ccccc1O)c1ccc(S(=O)(=O)Nc2ccccc2F)cc1	8	nt	2	-26*	nt	nt
CCc1ccc(Nc2n[n+](C)c(-c3ccncc3)s2)cc1	1	2	-2	-1	nt	0
COc1ccc(S(=O)(=O)NCc2ccc3c(c2)cc(C)n3C)cc1	11	-1	13	-1	7	-3
COC(=O)c1c(-c2cccnc2)csc1NC(=O)c1cc(C)on1	-33	9.7*	-10	-1	-17	-3
CC(=O)c1cccc(Nc2cc(C)nc3c(C)cc(C)cc23)c1	3	10*	0	4	-16	-3
Cn1c(CC(=O)NNC(=O)c2ccc(F)cc2Cl)nc2ccccc21	-1	nt	8	nt	nt	nt
COc1ccc(OCc2cc(C(=O)NCCN3CCCc4ccccc43)no2)c(Cl)c1	-2	-1	-1	-1	nt	-3
Cc1ccc(C)c(NC(=O)CCC(=O)N/N=C/c2cc([N+](=O)[O-])ccc2O)c1	-2	-2	8	0	0	-3
CCN(CC)CC(O)Cn1c(C)c(-c2ccccc2)c2cc([N+](=O)[O-])ccc21 (stereo not drawn)	2	-1	-3	1	nt	-5
O=C(c1ccc(Cl)cc1)N1CCOc2ccccc21	nt	-1	nt	3	nt	-2
CCCn1c(N)c(C(=O)CSc2nncs2)c(=O)[nH]c1=O	4	nt	5	nt	nt	nt
N#C/C(=C\C1=C(N2CCOCC2)C(=C/c2cccc([N+](=O)[O-])c2)/CC1)C(=O)Nc1ccccc1F	-3	-1	8	nt	86*	0
CCOC(=O)/C(=C\C=C1/Sc2cc(OCC)c(OCC)cc2N1CC)C(C)=O	-208	3	-112	?	-293	4.8*
Brc1ccc(CSc2ccc3nnc(-c4cccnc4)n3n2)cc1	1	2	2	1	0	-2
c1coc(-c2nnc(-c3ccco3)nn2)c1	8	-3	43*	-59*	nt	-4
Cc1ccccc1NC(=S)N/N=C1\CC(C)(C)Oc2ccc(O)cc21	4	-4	82*	2	-2	-2
CCS(=O)(=O)N1Cc2ccccc2CC1C(=O)NCCc1ccccc1 (stereo not drawn)	3	-4	2	-2	nt	-4
COc1ccc(-c2nn(C)c(=O)c3ccccc23)cc1CNS(C)(=O)=O	2	8.5*	10	0	-11	-1
Cc1nn(-c2ccc(Br)cc2)c(=O)c2ccccc12	27	0	31*	-1	nt	0
CC(=O)Oc1ccc(C2OC(=O)c3ccccc3N2C(C)=O)cc1 (stereo not drawn)	0	-2	3	0	-11	-4
COc1ccc(C(CC(=O)N2CCCC2)c2c(OC)cc(OC)c3c(-c4ccccc4)cc(=O)oc23)cc1 (stereo not drawn)	-5	nt	4	4	82*	nt
COc1ccccc1N1CC(C(=O)Nc2nnc(SCc3ccccn3)s2)CC1=O (stereo not drawn)	-7	-2	5	2	-11	-1
Cc1cccc(N=Nc2c(O)[nH]c3ccc(Br)cc23)c1	-6	-1	15	-33*	nt	-1
Cc1nn(-c2ccccc2)c(N2CCCC2)c1/C=N/NC(=O)c1ccccc1O	4	-4	8	-2	8	-4
SMILES	GLD-1 RNA inh	VIM-2 inhibitor	Bcl-xL primary	MEX-5 binding	EBV gp42 inh	IMP-1 inh
COc1ccc(CNC(=O)C(OC(C)=O)c2ccccn2)cc1 (stereo not drawn)	-2	-1	4	-3	-5	5.8*
C/C(=N\NC(=O)c1nnn(-c2nonc2N)c1-c1ccc2c(c1)OCO2)c1ccc(C)cc1	-2	-2	0	0	nt	-1
CCN(CC)CCN1C(=O)/C(=C\c2ccc(Cl)c([N+](=O)[O-])c2)SC1=Nc1ccc(OC)cc1	-1	8.0*	1	1	nt	-1
Cc1ccc(/C=C2\SC(N3CCCC3)=NC2=O)cc1	-4	1	8	-1	-10	-2
CNc1ccc(Br)cc(C(=O)/C=C/c2cccc(OC)c2)c1=O	20	1	3	-2	9	10*
Cc1ccnc(Nc2nc(-c3ccc(F)cc3)cs2)c1	4	-2	6	3	nt	-4
COC(=O)c1ccc(NC(=O)CCN2CCOCC2)cc1	3	-3	6	0	nt	-4
COc1ccc2c(c1)OC[C@H]1[C@H]2N2C(=O)CN(Cc3ccc(C)cc3)C(=O)[C@@]2(C)[C@H]1c1ccccc1	-2	nt	-1	nt	nt	nt
CCOCCCn1c(=NC(=O)c2cccnc2)c(C(=O)OCC)cc2c(=O)n3ccccc3nc21	-4	2	10	1	-3	-3
CN1/C(=C\P(=O)(N(C)C)N(C)C)C(C)(C)c2ccccc21	59*	-4	45*	2	0	-2
Cc1cc2ncn(/N=C/c3ccc(-c4ccccc4)o3)c2cc1C	-2	0	8	2	3	-1
Cc1cc(C)c2cc(C(=O)N3CCC(C(=O)c4ccc(F)cc4)CC3)[nH]c2c1	-2	1	5	nt	-4	4.5*
COC(=O)c1c(-c2ccc(C)cc2)csc1NC(=O)c1c(-c2ccccc2)noc1C	4	1	1	1	-10	-1
O=C(CC12CC3CC(CC(C3)C1)C2)Nc1c(F)cccc1F	4	-3	3	-1	nt	-2
CC1CN(c2cnn(C(C)C)c(=O)c2Cl)CC(C)O1 (stereo not drawn)	2	-2	-3	2	nt	-4
COc1cccc(/C=N/Nc2ccc([N+](=O)[O-])cc2)c1O	-5	-3	-25	-4	nt	-3
Nc1c(C(=O)N/N=C/c2cccnc2)oc2nc(-c3ccccc3)cc(-c3ccco3)c12	-27	-1	-22	-37*	-48	-2
CCOc1cccc(-c2c(C(=O)N/N=C(\C)c3cccnc3)nnn2-c2nonc2N)c1	-5	-2	5	1	nt	-2
O=C(NCC1CCCO1)c1nn2c(C(F)(F)F)cc(-c3ccco3)nc2c1Cl (stereo not drawn)	2	6	-1	-4	nt	-1
Cc1ccc(-c2cn3nc(-c4ccccc4)c(-c4ccccc4)nc3n2)cc1	34*	-1	15	?	126*	2
C=CCCC(=O)Nc1nc(C)c(-c2csc(Nc3cc(Cl)ccc3OC)n2)s1	-1	0	20	6	-2	6.2*
CC1CCN(c2ccc3c(c2)S(=O)(=O)c2cccc(C(=O)NC4CC4)c2C3=O)CC1	-15	nt	nt	nt	nt	nt

Screening data (PubChem)
